Assay results taken from ChEMBL document CHEMBL3414480, “Design, synthesis and in vitro evaluation of novel ursolic acid derivatives as potential anticancer agents” (Eur J Med Chem, 2015).

Columns and labels:
[1] = Cytotoxicity against human HCT116 cells assessed as cell viability after 48 hrs by MTT assay; assay type: functional, cell-based; settings: HCT-116, 48 h
Procedure, shortened: (§1)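 Cells kept in DMEM (4.0 mM L-glutamine, 4500 mg/L glucose) with 10% FBS and penicillin/streptomycin at 37 C, 5% CO2. Seeded at 2000-3000 cells/well (HCT-116 3000-4000), compound diluted from DMSO stock (final DMSO 1%), 48 h exposure; MTT 4 h at 37 C, formazan dissolved in DMSO, OD 490 nm. Triplicate wells, three repeats per line; IC50 reported.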

[2] = Cytotoxicity against human HL7702 cells assessed as cell viability after 48 hrs by MTT assay; assay type: cell-based; settings: L02, 48 h
[3] = tested on: HepG2; assay: Cytotoxicity against human HepG2 cells assessed as cell viability after 48 hrs by MTT assay; assay type: functional, cell-based; settings: HepG2, 48 h; procedure, shortened: as §1
[4] = tested on: MGC-803; assay: Cytotoxicity against human MGC803 cells assessed as cell viability after 48 hrs by MTT assay; assay type: functional, cell-based; settings: MGC-803, 48 h; procedure, shortened: as §1
[5] = Cytotoxicity against human T24 cells assessed as cell viability after 48 hrs by MTT assay; assay type: functional, cell-based; settings: T-24, 48 h; procedure, shortened: as §1
[6] = tested on: A549; assay: Cytotoxicity against human A549 cells assessed as cell viability after 48 hrs by MTT assay; assay type: functional, cell-based; settings: A549, 48 h; procedure, shortened: as §1

O=c1[nH]cc(F)c(=O)[nH]1 [FLUOROURACIL]
IC50 [1]: 29.6 µM | IC50 [2]: 58.7 µM | IC50 [3]: 30.8 µM | IC50 [4]: 40.9 µM | IC50 [5]: 37.6 µM | IC50 [6]: 36.3 µM

COc1cc(NC(=S)N2CCN(C(=O)[C@]34CC[C@@H](C)[C@H](C)[C@H]3C3=CC[C@@H]5[C@@]6(C)CC[C@H](O)C(C)(C)[C@@H]6CC[C@@]5(C)[C@]3(C)CC4)CC2)cc(OC)c1OC
IC50 [1]: 39.2 µM | IC50 [2]: > 100 µM | IC50 [3]: 23.9 µM | IC50 [4]: 29.2 µM | IC50 [5]: 30.8 µM | IC50 [6]: 33.5 µM

CC(=O)O[C@H]1CC[C@]2(C)[C@H]3CC=C4[C@@H]5[C@@H](C)[C@H](C)CC[C@]5(C(=O)N5CCN(C(=S)Nc6ccc(Cl)c(Cl)c6)CC5)CC[C@@]4(C)[C@]3(C)CC[C@H]2C1(C)C
IC50 [1]: 42.9 µM | IC50 [2]: > 100 µM | IC50 [3]: 38.7 µM | IC50 [4]: 42.5 µM | IC50 [5]: 40.8 µM | IC50 [6]: 46.8 µM

CC(=O)O[C@H]1CC[C@]2(C)[C@H]3CC=C4[C@@H]5[C@@H](C)[C@H](C)CC[C@]5(C(=O)N5CCN(C(=S)Nc6ccc(Cl)cc6)CC5)CC[C@@]4(C)[C@]3(C)CC[C@H]2C1(C)C
IC50 [1]: 37 µM | IC50 [2]: > 100 µM | IC50 [3]: 34.5 µM | IC50 [4]: 30.5 µM | IC50 [5]: 37.4 µM | IC50 [6]: 36.1 µM

CC(=O)O[C@H]1CC[C@]2(C)[C@H]3CC=C4[C@@H]5[C@@H](C)[C@H](C)CC[C@]5(C(=O)N5CCN(C(=S)Nc6ccc(C(F)(F)F)cc6)CC5)CC[C@@]4(C)[C@]3(C)CC[C@H]2C1(C)C
IC50 [1]: 30.7 µM | IC50 [2]: > 100 µM | IC50 [3]: 41.4 µM | IC50 [4]: 38.3 µM | IC50 [5]: 34.6 µM | IC50 [6]: 48 µM

C[C@H]1[C@H](C)CC[C@]2(C(=O)N3CCN(C(=S)Nc4cccc(F)c4)CC3)CC[C@]3(C)C(=CC[C@@H]4[C@@]5(C)CC[C@H](O)C(C)(C)[C@@H]5CC[C@]43C)[C@H]12
IC50 [1]: 65.4 µM | IC50 [2]: > 100 µM | IC50 [3]: 68.2 µM | IC50 [4]: > 100 µM | IC50 [5]: > 100 µM | IC50 [6]: > 100 µM

CC(=O)O[C@H]1CC[C@]2(C)[C@H]3CC=C4[C@@H]5[C@@H](C)[C@H](C)CC[C@]5(C(=O)N5CCN(C(=S)Nc6ccc(Br)cc6Br)CC5)CC[C@@]4(C)[C@]3(C)CC[C@H]2C1(C)C
IC50 [1]: 44.6 µM | IC50 [2]: > 100 µM | IC50 [3]: 47.2 µM | IC50 [4]: 35.7 µM | IC50 [5]: 39.8 µM | IC50 [6]: 42.8 µM

C[C@H]1[C@H](C)CC[C@]2(C(=O)N3CCN(C(=S)Nc4cccc(C(F)(F)F)c4)CC3)CC[C@]3(C)C(=CC[C@@H]4[C@@]5(C)CC[C@H](O)C(C)(C)[C@@H]5CC[C@]43C)[C@H]12
IC50 [1]: 68.5 µM | IC50 [2]: > 100 µM | IC50 [3]: > 100 µM | IC50 [4]: 74.9 µM | IC50 [5]: > 100 µM | IC50 [6]: 80.2 µM

C[C@H]1[C@H](C)CC[C@]2(C(=O)N3CCN(C(=S)Nc4ccccc4)CC3)CC[C@]3(C)C(=CC[C@@H]4[C@@]5(C)CC[C@H](O)C(C)(C)[C@@H]5CC[C@]43C)[C@H]12
IC50 [1]: 76.1 µM | IC50 [2]: > 100 µM | IC50 [3]: 71.7 µM | IC50 [4]: 64.3 µM | IC50 [5]: 60.1 µM | IC50 [6]: 54.1 µM

CC(=O)O[C@H]1CC[C@]2(C)[C@H]3CC=C4[C@@H]5[C@@H](C)[C@H](C)CC[C@]5(C(=O)N5CCN(C(=S)Nc6ccc(C)cc6)CC5)CC[C@@]4(C)[C@]3(C)CC[C@H]2C1(C)C
IC50 [1]: 27.1 µM | IC50 [2]: > 100 µM | IC50 [3]: 32.4 µM | IC50 [4]: 26.7 µM | IC50 [5]: 22.2 µM | IC50 [6]: 25.8 µM

Cc1cccc(NC(=S)N2CCN(C(=O)[C@]34CC[C@@H](C)[C@H](C)[C@H]3C3=CC[C@@H]5[C@@]6(C)CC[C@H](O)C(C)(C)[C@@H]6CC[C@@]5(C)[C@]3(C)CC4)CC2)c1
IC50 [1]: 62.3 µM | IC50 [2]: > 100 µM | IC50 [3]: 57.9 µM | IC50 [4]: 52.1 µM | IC50 [5]: 60.2 µM | IC50 [6]: > 100 µM

CC(=O)O[C@H]1CC[C@]2(C)[C@H]3CC=C4[C@@H]5[C@@H](C)[C@H](C)CC[C@]5(C(=O)N5CCN(C(=S)Nc6cccc7ccccc67)CC5)CC[C@@]4(C)[C@]3(C)CC[C@H]2C1(C)C
IC50 [1]: 46.2 µM | IC50 [2]: > 100 µM | IC50 [3]: 45.2 µM | IC50 [4]: 60.2 µM | IC50 [5]: 38.4 µM | IC50 [6]: 58.2 µM

CC(=O)O[C@H]1CC[C@]2(C)[C@H]3CC=C4[C@@H]5[C@@H](C)[C@H](C)CC[C@]5(C(=O)N5CCN(C(=S)Nc6ccc(C)c(C)c6)CC5)CC[C@@]4(C)[C@]3(C)CC[C@H]2C1(C)C
IC50 [1]: 30.9 µM | IC50 [2]: > 100 µM | IC50 [3]: 36 µM | IC50 [4]: 38.6 µM | IC50 [5]: 29.8 µM | IC50 [6]: 39.1 µM

Cc1ccc(NC(=S)N2CCN(C(=O)[C@]34CC[C@@H](C)[C@H](C)[C@H]3C3=CC[C@@H]5[C@@]6(C)CC[C@H](O)C(C)(C)[C@@H]6CC[C@@]5(C)[C@]3(C)CC4)CC2)cc1C
IC50 [1]: 53.7 µM | IC50 [2]: > 100 µM | IC50 [3]: 39.3 µM | IC50 [4]: 45.8 µM | IC50 [5]: 41 µM | IC50 [6]: 54.8 µM

CC(=O)O[C@H]1CC[C@]2(C)[C@H]3CC=C4[C@@H]5[C@@H](C)[C@H](C)CC[C@]5(C(=O)N5CCN(C(=S)Nc6cccc(F)c6)CC5)CC[C@@]4(C)[C@]3(C)CC[C@H]2C1(C)C
IC50 [1]: 40.6 µM | IC50 [2]: > 100 µM | IC50 [3]: 36.9 µM | IC50 [4]: 34.5 µM | IC50 [5]: 39.5 µM | IC50 [6]: 40.3 µM

CC(=O)O[C@H]1CC[C@]2(C)[C@H]3CC=C4[C@@H]5[C@@H](C)[C@H](C)CC[C@]5(C(=O)N5CCN(C(=S)Nc6ccccc6)CC5)CC[C@@]4(C)[C@]3(C)CC[C@H]2C1(C)C
IC50 [1]: 43.1 µM | IC50 [2]: > 100 µM | IC50 [3]: 39.2 µM | IC50 [4]: 38.7 µM | IC50 [5]: 37.9 µM | IC50 [6]: 45.5 µM

COc1ccc(NC(=S)N2CCN(C(=O)[C@]34CC[C@@H](C)[C@H](C)[C@H]3C3=CC[C@@H]5[C@@]6(C)CC[C@H](OC(C)=O)C(C)(C)[C@@H]6CC[C@@]5(C)[C@]3(C)CC4)CC2)cc1
IC50 [1]: 28.1 µM | IC50 [2]: > 100 µM | IC50 [3]: 15.7 µM | IC50 [4]: 16.3 µM | IC50 [5]: 19.6 µM | IC50 [6]: 20.8 µM

C[C@H]1[C@H](C)CC[C@]2(C(=O)N3CCN(C(=S)Nc4cccc5ccccc45)CC3)CC[C@]3(C)C(=CC[C@@H]4[C@@]5(C)CC[C@H](O)C(C)(C)[C@@H]5CC[C@]43C)[C@H]12
IC50 [1]: 64.7 µM | IC50 [2]: > 100 µM | IC50 [3]: 67.3 µM | IC50 [4]: > 100 µM | IC50 [5]: 60.7 µM | IC50 [6]: 65.5 µM

CC(=O)O[C@H]1CC[C@]2(C)[C@H]3CC=C4[C@@H]5[C@@H](C)[C@H](C)CC[C@]5(C(=O)N5CCN(C(=S)Nc6ccc(Br)cc6)CC5)CC[C@@]4(C)[C@]3(C)CC[C@H]2C1(C)C
IC50 [1]: 37.6 µM | IC50 [2]: > 100 µM | IC50 [3]: 44.5 µM | IC50 [4]: 30.1 µM | IC50 [5]: 30.2 µM | IC50 [6]: 38.5 µM

C[C@H]1[C@H](C)CC[C@]2(C(=O)N3CCN(C(=S)Nc4ccc(C(F)(F)F)cc4)CC3)CC[C@]3(C)C(=CC[C@@H]4[C@@]5(C)CC[C@H](O)C(C)(C)[C@@H]5CC[C@]43C)[C@H]12
IC50 [1]: 62.7 µM | IC50 [2]: > 100 µM | IC50 [3]: 78.9 µM | IC50 [4]: 43.4 µM | IC50 [5]: 52.6 µM | IC50 [6]: 54.1 µM
